Data set [1] relates to Cell membrane. Put plainly: Induction of membrane depolarization in Escherichia coli at 0.4 uM incubated 20 to 30 mins under dark by Eclipse fluorescence spectrometry. It counts as subcellular. The settings on record: time 20-30 min. The essentials: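 Exponential-phase E. coli (OD 0.2–0.4) was washed in 5 mM HEPES, 20 mM glucose, 100 mM KCl, pH 7.2, and resuspended to OD 0.05. DiSC3(5) was added at 0.4 μM final and equilibrated in the dark for 20–30 min to a stable baseline. Peptide was then added and dye release was followed by fluorescence at ex 625 nm / em 666 nm.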

Data set [2] relates to Cell membrane. Put plainly: Induction of membrane damage in Escherichia coli assessed as loss of membrane integrity by measuring blebs at 10 uM incubated for 2 hrs by Electron scanning microscopy. It counts as subcellular. The essentials: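 E. coli was grown in LB at 37 °C to OD600 0.4 and exposed to 10 μM peptide for 2 h at room temperature. Cells were collected on 0.1 μm filters, fixed in 2.5% glutaraldehyde in cacodylate buffer pH 7.4 and post-fixed in 1% OsO4. Samples were dehydrated in ethanol, coated with gold–palladium and imaged at 15 kV.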

Data set [3] is described as follows: Stability in human serum assessed as half life by LC-MS analysis. It counts as ADME, cell-free. Summed up:
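1 mM peptide stocks in water were mixed 1:1 (v/v) with human serum. Aliquots were taken at set times and digestion was stopped by acetonitrile precipitation. Serum proteins were removed by centrifugation, and intact peptide and fragments in the supernatant were analysed by LC–MS. Half-life values are the mean of three independent studies.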

The nature of data set [4]: Retention time of the compound by HPLC analysis. It counts as physicochemical. Summed up: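 Analytical RP-HPLC on a C18 column (4.6 × 50 mm, 3 μm) with a linear gradient of 0–60% acetonitrile (0.036% TFA) into water (0.045% TFA) over 15 min. Flow was 1 mL/min with UV detection at 220 nm.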
A further data set deals with Pseudomonas sp. In words: Antimicrobial activity against Pseudomonas sp assessed as bacterial growth inhibition incubated in presence of serum for 24 hrs. The format is functional. The essentials: (§1)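 Broth microdilution in polypropylene plates in Mueller-Hinton medium, inoculum 5 × 10^5 CFU/mL, 37 °C for 24 h. […] MIC is the lowest peptide concentration with no growth. Values are the mean of three independent studies.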

For a further data set, the system named is Salmonella enterica. Put plainly: Antimicrobial activity against Salmonella enterica assessed as bacterial growth inhibition incubated in presence of serum for 24 hrs. The format is functional. The essentials:
as §1

Another data set relates to Shigella flexneri. In words: Antimicrobial activity against Shigella flexneri assessed as bacterial growth inhibition incubated in presence of serum for 24 hrs. The format is functional. Summed up:
as §1

Data set [5] in a line: Hemolytic activity in horse RBC assessed as hemolysis at 250 uM relative to control. The following applies: erythrocyte. The format is ADME, tissue-based, Equus caballus. Summed up: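 Horse erythrocytes were diluted 10-fold in PBS and washed by three spins at 800g. They were incubated with peptides for 4 h at 37 °C, and supernatant absorbance was read at 540 nm. Percent hemolysis is relative to total lysis with 1% Triton X-100. Values are the mean of three independent studies.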

The subject of a further data set is MRC5. Put plainly: Cytotoxicity against human MRC5 cells assessed as cell growth inhibition measured after 4 hrs by MTT assay. The following applies: MRC5, 4 h. The format is cell-based. Summed up: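 MRC-5 fibroblasts were grown in MEMα with 10% FBS, seeded at 3 × 10^4 cells/well and left overnight to adhere. Cells were exposed to two-fold peptide serial dilutions for 4 h, then given medium with MTT at 0.4 mg/mL for 150 min. Formazan was dissolved in DMSO and read at 600 nm. Values are the mean of three independent studies.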
Background: Tetrazolium dyes change colour on reduction, which living cells bring about.

Data set [6] relates to Escherichia coli. Put plainly: Antimicrobial activity against clinical isolate Escherichia coli 116878 assessed as bacterial growth inhibition incubated in presence of serum for 24 hrs. The format is functional. Summed up: as §1
Data set [7] deals with Escherichia coli. Put plainly: Antimicrobial activity against clinical isolate Escherichia coli cf073 assessed as bacterial growth inhibition incubated in presence of serum for 24 hrs. It counts as functional. Summed up:
as §1

Data set [8] deals with Pseudomonas aeruginosa. Put plainly: Antimicrobial activity against clinical isolate Pseudomonas aeruginosa 827651 assessed as bacterial growth inhibition incubated in presence of serum for 24 hrs. It counts as functional. Summed up: as §1
Data set [9] relates to Pseudomonas aeruginosa. Put plainly: Antimicrobial activity against clinical isolate Pseudomonas aeruginosa 827632 assessed as bacterial growth inhibition incubated in presence of serum for 24 hrs. The format is functional. The essentials:
as §1

Data set [10] concerns Salmonella typhimurium. In words: Antimicrobial activity against clinical isolate Salmonella typhimurium 324 assessed as bacterial growth inhibition incubated in presence of serum for 24 hrs. It counts as functional, Salmonella enterica subsp. enterica serovar Typhimurium. The settings on record: Salmonella enterica. The essentials: as §1
Data set [11] relates to Salmonella typhimurium. In words: Antimicrobial activity against clinical isolate Salmonella typhimurium 365 assessed as bacterial growth inhibition incubated in presence of serum for 24 hrs. The format is functional, Salmonella enterica subsp. enterica serovar Typhimurium. The settings on record: Salmonella enterica. The essentials:
as §1

In data set [12] the test system is Acinetobacter baumannii. Put plainly: Antimicrobial activity against clinical isolate Acinetobacter baumannii 3862 assessed as bacterial growth inhibition incubated in presence of serum for 24 hrs. It counts as functional. The essentials: as §1
Data set [13] has as its system Acinetobacter baumannii. In words: Antimicrobial activity against clinical isolate Acinetobacter baumannii 3878 assessed as bacterial growth inhibition incubated in presence of serum for 24 hrs. The format is functional. The essentials:
as §1

The subject of data set [14] is Acinetobacter baumannii. In words: Antimicrobial activity against clinical isolate Acinetobacter baumannii 3879 assessed as bacterial growth inhibition incubated in presence of serum for 24 hrs. The format is functional. The essentials:
as §1

The subject of data set [15] is Acinetobacter baumannii. Put plainly: Antimicrobial activity against clinical isolate Acinetobacter baumannii 3880 assessed as bacterial growth inhibition incubated in presence of serum for 24 hrs. It counts as functional. Summed up:
as §1

The test system of data set [16] is Escherichia coli. In words: Antimicrobial activity against Escherichia coli assessed as bacterial growth inhibition incubated for 24 hrs.
The subject of data set [17] is Acinetobacter baumannii. In words: Antimicrobial activity against Acinetobacter baumannii assessed as bacterial growth inhibition incubated for 24 hrs.

Values after ≈ are worked out from the molar mass of the structure shown. Active and inactive are the calls of the source. The calls are words filed in the database; no cut-off is given here. Square brackets hold non-standard residues; d marks the D form. Peptide text beside a SMILES is read from it. Orn = NCCC[C@H](N)C(=O)O

Take `CC[C@H](C)[C@H](NC(=O)[C@H](CCCCN)NC(=O)[C@H](CCC(=O)O)NC(=O)[C@H](CCCCN)NC(=O)[C@H](CO)NC(=O)[C@H](CCCCN)NC(=O)[C@H](CCCNC(=N)N)NC(=O)[C@H](Cc1ccccc1)NC(=O)[C@H](Cc1ccccc1)NC(=O)[C@H](CC(=O)O)NC(=O)CNC(=O)[C@H](CC(C)C)NC(=O)[C@@H](N)CC(C)C)C(=O)NCC(=O)N[C@@H](CCCCN)C(=O)N[C@@H](CCC(=O)O)C(=O)N[C@@H](Cc1ccccc1)C(=O)N[C@@H](CCCCN)C(=O)N[C@@H](CCCNC(=N)N)C(=O)N[C@H](C(=O)N[C@H](C(=O)N[C@@H](CCC(N)=O)C(=O)N[C@@H](CCCNC(=N)N)C(=O)N[C@H](C(=O)N[C@@H](CCCCN)C(=O)N[C@@H](CC(=O)O)C(=O)N[C@@H](Cc1ccccc1)C(=O)N[C@@H](CC(C)C)C(=O)N[C@@H](CCCNC(=N)N)C(=O)N[C@@H](CC(N)=O)C(=O)N[C@@H](CC(C)C)C(=O)N[C@H](C(=O)N1CCC[C@H]1C(=O)N[C@@H](CCCNC(=N)N)C(=O)N[C@H](C(=O)N[C@@H](CCC(=O)O)C(=O)N[C@@H](CO)C(=O)O)[C@@H](C)O)C(C)C)[C@@H](C)CC)C(C)C)[C@@H](C)CC`: the outcome with Cell membrane [1] and in the data set with Cell membrane [2] was Active.
A word on the half-life: it is the time in which the quantity being followed falls by half. One may read the MIC as the lowest concentration that inhibits growth of the organism. Usually IC50 stands for the point on the concentration scale where inhibition reaches its midpoint. As to `CC[C@H](C)[C@H](NC(=O)[C@H](C)NC(=O)[C@H](CCCN)NC(=O)[C@H](CCSC)NC(=O)[C@H](C)NC(=O)[C@@H](NC(=O)[C@@H](NC(=O)[C@H](CCCN)NC(=O)[C@@H]1CCCN1C(=O)[C@H](CO)NC(=O)[C@@H](NC(=O)[C@H](Cc1c[nH]cn1)NC(=O)[C@H](CCC(N)=O)NC(=O)[C@@H](NC(=O)[C@H](C)NC(=O)[C@H](Cc1ccccc1)NC(=O)[C@H](Cc1c[nH]c2ccccc12)NC(=O)[C@H](CCC(N)=O)NC(=O)[C@H](C)NC(=O)[C@H](CCCN)NC(=O)[C@@H](NC(=O)[C@H](Cc1ccccc1)NC(=O)[C@H]1CCCN1C(=O)[C@H](N)CCCN)[C@@H](C)O)[C@@H](C)CC)[C@@H](C)CC)[C@@H](C)O)[C@@H](C)CC)C(=O)N[C@@H](CC(N)=O)C(=O)N[C@@H](CC(N)=O)C(=O)N[C@@H](Cc1ccc(O)cc1)C(=O)N[C@@H](CCCN)C(=O)N[C@@H](Cc1c[nH]c2ccccc12)C(=O)N[C@@H](CCCN)C(=O)O`, in [3], the half-life is over 8 h. Besides, in data set [4], the Retention_time is listed as 10.8 min. Moreover, the MIC in the data set on Pseudomonas sp. is 1.56 µM; with Salmonella enterica it was 25 µM; in the data set on Shigella flexneri, 6.25 µM; in the data set with Escherichia coli [6], 6.25 µM; with Escherichia coli [7] it was 3.13 µM; in the data set with Pseudomonas aeruginosa [8], 100 µM. The MIC is 25 µM in the data set on Pseudomonas aeruginosa [9]; 25 µM in the data set with Salmonella typhimurium [10]; 25 µM in the data set on Salmonella typhimurium [11]; 0.78 µM in the data set with Acinetobacter baumannii [12]; 0.78 µM in the data set with Acinetobacter baumannii [13]; 1.56 µM in the data set on Acinetobacter baumannii [14]. Moreover, the results for the MIC in the data set on Acinetobacter baumannii [15], in the data set with Escherichia coli [16] and with Acinetobacter baumannii [17] were 6.25 µM, 3.13 µM (≈ 11 µg/mL) and 6.25 µM (≈ 21.9 µg/mL), respectively. Moreover, the Activity in data set [5] is 3.6%. Further, the IC50 in the data set with MRC5 is 170 µM. Besides, the outcome in the data set with Cell membrane [1] and with Cell membrane [2] was Active.
As for `CC[C@H](C)[C@H](NC(=O)[C@H](C)NC(=O)[C@H](CCCN)NC(=O)[C@H](CCSC)NC(=O)[C@H](C)NC(=O)[C@@H](NC(=O)[C@@H](NC(=O)[C@H](CCCN)NC(=O)[C@@H]1CCCN1C(=O)[C@H](CO)NC(=O)[C@@H](NC(=O)[C@H](Cc1c[nH]cn1)NC(=O)[C@H](CCC(N)=O)NC(=O)[C@@H](NC(=O)[C@H](C)NC(=O)[C@H](Cc1ccccc1)NC(=O)[C@H](Cc1c[nH]c2ccccc12)NC(=O)[C@H](CCC(N)=O)NC(=O)[C@H](C)NC(=O)[C@H](CCCN)NC(=O)[C@@H](NC(=O)[C@H](Cc1ccccc1)NC(=O)[C@@H]1CCCN1C(=O)[C@@H](N)CCCN)[C@@H](C)O)[C@@H](C)CC)[C@@H](C)CC)[C@@H](C)O)[C@@H](C)CC)C(=O)N[C@@H](CC(N)=O)C(=O)N[C@@H](CC(N)=O)C(=O)N[C@@H](Cc1ccc(O)cc1)C(=O)N[C@@H](CCCN)C(=O)N[C@@H](Cc1c[nH]c2ccccc12)C(=O)N[C@@H](CCCN)C(=O)O`, the half-life in data set [3] is 0.485 h. In [4], the Retention_time was found to be 8.4 min. For the same compound, the MIC in the data set with Pseudomonas sp. was found to be 6.25 µM; in the data set on Salmonella enterica, 25 µM; in the data set with Shigella flexneri it was 12.5 µM; in the data set on Escherichia coli [16] it was 6.25 µM (≈ 21.9 µg/mL); in the data set on Acinetobacter baumannii [17] it was 6.25 µM (≈ 21.9 µg/mL). In data set [5], the Activity was 10%. The IC50 in the data set with MRC5 worked out at 113 µM. Further, the outcome in the data set with Cell membrane [1] and in the data set on Cell membrane [2] was Active.
For the compound `CC[C@H](C)[C@H](NC(=O)[C@H](C)NC(=O)[C@H](CCCN)NC(=O)[C@H](CCSC)NC(=O)[C@H](C)NC(=O)[C@@H](NC(=O)[C@@H](NC(=O)[C@H](CCCN)NC(=O)[C@@H]1CCCN1C(=O)[C@H](CO)NC(=O)[C@@H](NC(=O)[C@H](Cc1c[nH]cn1)NC(=O)[C@H](CCC(N)=O)NC(=O)[C@@H](NC(=O)[C@H](C)NC(=O)[C@H](Cc1ccccc1)NC(=O)[C@H](Cc1c[nH]c2ccccc12)NC(=O)[C@H](CCC(N)=O)NC(=O)[C@H](C)NC(=O)[C@H](CCCN)NC(=O)[C@@H](NC(=O)[C@@H](N)Cc1ccccc1)[C@@H](C)O)[C@@H](C)CC)[C@@H](C)CC)[C@@H](C)O)[C@@H](C)CC)C(=O)N[C@@H](CC(N)=O)C(=O)N[C@@H](CC(N)=O)C(=O)N[C@@H](Cc1ccc(O)cc1)C(=O)N[C@@H](CCCN)C(=O)N[C@@H](Cc1c[nH]c2ccccc12)C(=O)N[C@@H](CCCN)C(=O)O` (H-FT[Orn]AQWFAIQHISP[Orn]TIAM[Orn]AINNY[Orn]W[Orn]-OH), in data set [3], the half-life was over 8 h. The compound further had a Retention_time in data set [4] of 10.8 min. Moreover, the MIC was 25 µM with Pseudomonas sp.; over 100 µM with Salmonella enterica; 50 µM with Shigella flexneri; 25 µM (≈ 82.4 µg/mL) in the data set on Escherichia coli [16]; over 100 µM with Acinetobacter baumannii [17]. Also, in [5], the Activity was 11%. For the same compound, in the data set on MRC5, the IC50 is over 300 µM.

The record behind these values is ChEMBL document CHEMBL5030529, “Rationally Modified Antimicrobial Peptides from the N-Terminal Domain of Human RNase 3 Show Exceptional Serum Stability” (J Med Chem, 2021).
